In the library only some 1% were active in any assay of this set; here they are far more common.
VIM-2 inhibitor – blocks Pseudomonas aeruginosa VIM-2 metallo-beta-lactamase. purified VIM-2, nitrocefin hydrolysis, epi-absorbance fluorescence. inhibition, % at 5.6 µM. 0.89% of 290,000 active;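 active = inhibition above the mean of all tested compounds plus 3 SD, cutoff set per screening run, cut at about 7.5% in these data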;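 note: red hydrolysis product quenches plate fluorescence so inhibitors raise well fluorescence; 0% = enzyme with DMSO and 100% = DMSO without enzyme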
PDI inh – inhibitors of human protein disulfide isomerase; P07237; PDI insulin aggregation turbidity, A650, 90 min; inhibition, % at 10 µM; 0.052% of 350,000 active;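 active = mean inhibition across replicates of 30% or more, whatever share of single replicates reach that level; inconclusive = mean inhibition below 30% while every single replicate reaches 30%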
Target sequence (P07237 whole entry, looked up): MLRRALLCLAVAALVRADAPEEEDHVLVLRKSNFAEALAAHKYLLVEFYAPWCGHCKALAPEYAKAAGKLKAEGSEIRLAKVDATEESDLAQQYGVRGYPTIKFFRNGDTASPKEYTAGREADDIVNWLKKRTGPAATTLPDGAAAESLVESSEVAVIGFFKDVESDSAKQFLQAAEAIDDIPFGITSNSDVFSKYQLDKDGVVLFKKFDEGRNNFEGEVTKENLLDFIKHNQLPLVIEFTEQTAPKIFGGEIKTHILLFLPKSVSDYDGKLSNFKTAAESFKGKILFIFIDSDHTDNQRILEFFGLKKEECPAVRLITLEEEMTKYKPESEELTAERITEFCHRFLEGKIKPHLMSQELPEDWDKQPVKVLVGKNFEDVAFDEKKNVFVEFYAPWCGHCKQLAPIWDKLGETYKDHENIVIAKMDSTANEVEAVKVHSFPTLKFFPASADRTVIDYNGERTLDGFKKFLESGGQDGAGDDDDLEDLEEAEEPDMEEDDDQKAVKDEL
ERp5 inh – ERp5 (human) disulfide isomerase inhibition; Q15084; ERp5 insulin aggregation, absorbance 650 nm, 90 min; inhibition, % at 9.99 µM; 0.05% of 350,000 active; AID 651711;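 active = mean replicate inhibition above about 25%, with every replicate also reaching it, limit read from the data, passing the limit was not always enough; inconclusive = only one of those two criteria met; inactive = neither criterion met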
PvdQ inh – blocks Pseudomonas aeruginosa PvdQ acylase activity; purified PvdQ acylase, fluorescence plate reader; inhibition, % at 10 µM; 0.063% of 340,000 active; in the data active = inhibition above about 30%, passing the limit was not always enough; inconclusive = no clear call, values can overlap the other calls;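 note: 0% = vehicle neutral wells and 100% = reference inhibitor wells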
PglD DTNB – inhibitors of Campylobacter jejuni PglD acetyltransferase; purified PglD enzyme, DTNB colorimetric CoA detection; inhibition, % at 12.5 µM; AID 602405; 0.098% of 360,000 active; in the data active = inhibition above about 16%, passing the limit was not always enough; inconclusive = no clear call, values can overlap the other calls
IMP-1 inhibitor – inhibitors of Pseudomonas aeruginosa IMP-1 metallo-beta-lactamase. inhibition, % at 5.6 µM. 0.45% of 290,000 active. purified IMP-1, nitrocefin hydrolysis, epi-absorbance fluorescence. AID 1556;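 active = inhibition above the mean plus 3 SD of all compounds in the same screening run, cut at about 4.5% in these data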;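 note: 0% = IMP-1 with DMSO and 100% = DMSO wells lacking enzyme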
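Test system: recombinant IMP-1 enzyme, purified / Medium: HEPES buffer pH 7.1 with ZnSO4 and Brij 35 / Doses: single dose, 5.6 µM / Times: 25 °C, 15 min preincubation, 25 min reaction / Detection: Epi-absorbance via hydrolysed-nitrocefin quenching of white-plate fluorescence, 480/530 nm, EDTA stop / Evaluation: percent inhibition from optical density relative to buffer-blank wells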
An asterisk follows results filed as active; ? = inconclusive; . = no result shown.

SMILES	VIM-2 inhibitor	PDI inh	ERp5 inh	PvdQ inh	PglD DTNB	IMP-1 inhibitor
C[C@]12C[C@H](O)[C@@H]3c4ccc(O)cc4CCC3[C@@H]1CCC2=O (stereo partly specified)	-0.5	0.7	0.4	-10.7	1.8	0.1
Cc1cc(C)c2c(=O)n3c(nc2c1)C(Cc1ccc(O)cc1)NC(=O)c1cccnc1-3 (stereo unspecified)	.	44.1*	-1.9	.	-3.4	.
Cc1ccc2nc(C)c3c(c2c1)N(c1ccc(F)cc1)CC3	10.9*	-7.7	-3.5	7.8	4.0	-1.1
C=CCOc1ccc(C2C(C(=O)c3ccco3)=C(O)C(=O)N2c2nnc(C)s2)cc1 (stereo unspecified)	3.7	-3.9	-4.3	7.9	-1.3	5.2*
COC(=O)C[C@H]1C[C@@H]2c3cc(NC(=O)Cc4ccncc4)ccc3O[C@@H]2[C@@H](CO)O1	.	.	59.9*	.	0.1	.
CN(C)CC(=O)Nc1ccc2c(c1)[C@H]1C[C@H](CC(=O)NCc3cc(F)ccc3F)O[C@H](CO)[C@H]1O2	.	.	-8.4	.	0.1	.
COc1ccc([Si](C)(C)[C@@H]2[C@@H](CC(=O)N3Cc4ccccc4C[C@H]3CO)O[C@]3(C(=O)N(Cc4ccc(I)cc4)c4ccccc43)[C@H]2C)cc1	.	.	-2.3	.	-5.5	.
C/C=C/c1ccc2c(c1)O[C@@H](CN(C)S(C)(=O)=O)[C@H](C)CN([C@@H](C)CO)S2(=O)=O	.	.	68.1*	.	1.2	.
CCc1cccc(C)c1NC(=O)C1=C(C(=O)O)CCCC1	0.2	8.2	.	-10.6	-1.1	7.8*
CCOC(=O)c1ccsc1NC(=O)c1ccco1	9.1*	9.3	8.6	-9.3	-7.6	-1.2
C[C@H](CO)N1C[C@H](C)[C@@H](CN(C)C(=O)Nc2ccc(F)cc2)OCCCC[C@H](C)Oc2ccc(NC(=O)Nc3ccc4c(c3)OCO4)cc2C1=O	.	.	2.3	.	-3.2	.
COc1ccc(-c2cc(C(F)(F)F)c3c(N)c(C(=O)NCCSC)sc3n2)cc1	3.0	2.9	1.3	-4.4	0.9	-0.7
COc1ccccc1/C=C/C=C1\Oc2c(ccc(O)c2CN(C)C)C1=O	1.7	11.1	1.7	-5.1	-15.0	9.1*
CCC(=O)NC[C@@H]1[C@@H](c2ccc(C3=CCCC3)cc2)[C@@H](CO)N1CC1CCCC1	.	.	-0.8	.	.	.
C#CCOCCOCCOCCNc1nc(N2CCN(C(=O)[C@H](CCCCN)n3cc([C@@H](N)C(C)CC)nn3)CC2)nc(N2CCN(C(=O)[C@H](Cc3cc4ccccc4[nH]3)n3cc([C@@H](N)CC(C)C)nn3)CC2)n1 (stereo partly specified)	-1.8	43.5*	.	-21.5	4.4	-3.0
O=C(CN(Cc1cccs1)C(=O)CN1C(=O)COc2ccccc21)NCc1ccco1	-0.4	-1.1	.	-4.1	2.5	5.4*
CN(C)/C=C/C(=O)c1cc(N2CCOCC2)ccc1[N+](=O)[O-]	-1.7	-4.1	-1.0	-9.9	-5.3	7.4*
COC(=O)c1sc(NC(=O)CSc2n[nH]c(N)n2)c(C(=O)OC)c1C	10.4*	7.1	1.8	9.7	.	-3.4
c1ccc2c(c1)ncn2Cc1nnc2sc(-c3ccc4c(c3)OCO4)nn12	9.6*	9.6	.	4.8	-7.5	-1.7
COc1ccccc1NC(=O)N[C@@H]1CC[C@@H](CC(=O)N[C@H](C)c2ccccc2)O[C@@H]1CO	.	.	2.0	.	-2.2	.
S=c1[nH]nc(C2CCCCC2)n1Cc1ccccc1	9.3*	-5.1	-2.1	-2.0	.	-2.9
CCCCc1cc(=O)oc2cc(C)cc(OCC(=O)NCCN3CCOCC3)c12	2.1	-4.9	4.8	7.5	.	-1.4
Cc1ccc2nc(C(Cl)(Cl)Cl)nc(N/N=C/c3ccncc3)c2c1	11.2*	2.9	-4.0	9.1	.	-2.7
NC1=CC(=O)c2cccc3cccc1c23	3.1	.	.	.	.	14.3*
CCc1cccc(Nc2c3c(nc4ncnn24)CCC3)c1	9.9*	6.6	-2.8	-10.3	-0.8	-4.4
SMILES	VIM-2 inhibitor	PDI inh	ERp5 inh	PvdQ inh	PglD DTNB	IMP-1 inhibitor
Cc1cccn2c(=O)c3cc(C(=O)NCC4CCCO4)c(=N)n(C4CCCCC4)c3nc12 (stereo unspecified)	8.0*	-42.2	-2.2	-22.7	0.5	-0.6
COc1ccc(S(=O)(=O)NCC(c2ccc(F)cc2)N2CCOCC2)cc1Br (stereo unspecified)	.	30.5*	-1.1	10.8	1.6	.
COCCNC(=O)C[C@H]1CC[C@@H]2[C@@H](COc3ccc(NC(=O)c4cnccn4)cc3C(=O)N2C)O1	.	.	9.0	.	1.2	.
CCCS(=O)(=O)C/C(N)=N/OC(=O)c1ccccc1Cl	-1.2	14.6	1.8	.	3.7	8.3*
COc1ccc(N2CCN(C(=O)c3ccc(Br)o3)CC2)cc1	-2.4	-10.2	-3.6	42.5*	3.6	-4.4
COc1ccc2c3c(n(C)c2c1)[C@@H](CO)N(C(=O)C1CC1)CC31CCN(C(=O)C2CCOCC2)CC1	.	.	6.1	.	.	.
CCCCN(CC)S(=O)(=O)N1CCC(C(=O)NCCCN2CCOCC2)CC1	-1.4	-3.4	-5.4	-12.6	.	6.6*
O=C(N/C(=C\c1cccs1)C(=O)N1CCOCC1)c1cccs1	-0.1	-1.0	8.3	5.8	.	-1.9
Cc1cc(C)n(CC(=O)n2c3c(c4ccccc42)CCCC3)n1	10.3*	1.8	.	5.2	-6.9	-0.6
CCN(CC)S(=O)(=O)c1ccc2c(c1)N(CC(=O)NCCN1CCOCC1)C(=O)CO2	-2.6	-2.9	27.9*	-10.6	-2.6	-1.6
CC(=O)C1=C(O)C(=O)N(CC#N)C1c1cccs1 (stereo unspecified)	-2.0	0.6	.	-1.4	5.5	6.2*
COc1ccc(OCc2nc(N)nc(Nc3ccccc3OC)n2)cc1	-0.6	7.8	.	8.2	-5.8	5.4*
CNC(=O)Cc1csc2ccc(Cl)cc12	-2.2	-6.2	.	-6.7	-0.2	1.0
COc1ccc(OC)c(S(=O)(=O)N(C)CC(=O)N2CCN(c3ccccc3F)CC2)c1	0.2	-7.5	.	-15.8	-10.9	17.1*
COc1cc(C(=O)N/N=C/c2coc3ccc(Cl)cc3c2=O)ccc1O	0.7	3.1	6.1	0.7	-2.4	2.3
CCNC(=O)C[C@@H]1CC[C@H]2[C@@H](COc3ccc(NC(=O)Nc4ccccc4F)cc3C(=O)N2C)O1	.	.	.	.	3.3	.
O=C(O)C1C(c2ccccc2)C(C(=O)Oc2ccc(O)cc2)C1c1ccccc1 (stereo unspecified)	3.6	46.0*	.	0.4	1.8	-0.9
CO[C@H]1CN(C)C(=O)c2cc(NC(=O)C3CCOCC3)ccc2OC[C@@H](C)N(C(C)=O)C[C@H]1C	.	.	2.2	.	3.4	.
CCCC(=O)Nc1ccc2c(c1)OC[C@@H](C)N(C(=O)c1ccccn1)C[C@@H](C)[C@@H](OC)CN(C)C2=O	.	.	-3.4	.	-3.1	.
CN(C)c1cc(Nc2ccc(O)cc2)c([N+](=O)[O-])c2nonc12	9.1*	-2.8	0.0	-5.9	-6.5	-4.4
COc1ccc(CN(C)C[C@@H]2OCCCC[C@@H](C)Oc3ccc(NC(=O)Cc4ccccc4)cc3C(=O)N([C@@H](C)CO)C[C@H]2C)cc1	.	.	.	.	3.7	.

Compound activity as filed in PubChem.
